The values below come from PubChem BioAssay.

Test [1] is described as follows: OD615 S. cerevisiae growth inhibition, permissive medium, pilot counter-assay, permissive growth control for S. cerevisiae lifespan shortening project (AID 705;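 active = growth inhibition above 25% in both replicates, a cutoff set 3 SD above the mean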). Particulars: OD615, 24 h, at 10 µM, hits give high values. In outline: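 System: engineered DeaD yeast; Medium: permissive raffinose/galactose medium; Compound dosing: 10 µM single dose, 0.25% DMSO; Incubation: 4 h cell pre-growth, 24 h exposure at 30 °C; Technique: OD at 615 nm; Evaluation: growth inhibition from lowered OD615 after 24 h.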

Test [2] in a line: Restrictive medium S. cerevisiae growth inhibition, OD615, pilot screen of yeast lifespan reduction project, restrictive growth control (AID 706;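 active = growth inhibition above a set limit, 3 SD over mean compound inhibition, in both replicates, cut at about 43% in these data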;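 note: modified DeaD lifespan yeast strain shifted to restrictive glucose medium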). Particulars: OD615, 48 h, at 10 µM, hits give high values. The gist of the method:
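Material: modified S. cerevisiae; buffer or medium: CSMM-D glucose medium; doses: one concentration, 10 µM final, 0.25% DMSO; incubation: 48 h compound exposure at 30 °C; detection: optical density at 615 nm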

Test [3] can be described thus: viability gain of MRP-1-high H69AR cells under doxorubicin, pilot screen, MRP-1 activator project, CellTiter-Glo, duplicate (AID 807;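 active = viability increase at or above a cutoff of the median across tested compounds plus 3 SD, cut at about 8.5% in these data, passing the limit was not always enough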;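 note: compound pretreatment 18-22 h then 72 h combined with doxorubicin; 0% = doxorubicin alone and 100% = vehicle without doxorubicin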). The following applies: H69AR viability with doxorubicin, CellTiter-Glo luminescence; at 10 µM; hits give high values. (In general: Cellular ATP, detected with luciferase, serves as a proxy for viable cell number.)
Test [4] can be described thus: growth suppression of beta-catenin knockout HCT116, pilot screen, human colon tumor cells (AID 823;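 active = cell viability at or below a set limit in both duplicate runs, the limit being the all-compound median minus 4 SD, cut at about 23% in these data, passing the limit was not always enough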;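 note: 0% = wells killed by 20 µM Hyamine and 100% = untreated DMSO cell wells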). Particulars: CellTiter-Glo, 60 h, at 10 µM, hits give low values.
Test [5] can be described thus: growth suppression of PTEN-deleted HCT116, pilot screen, cell-based, HCT116 clonal line, CellTiter-Glo (AID 824;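 active = viability at or below 27.92% in each of two runs, the all-compound median minus 4 SD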;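 note: 0% = 20 µM Hyamine control and 100% = vehicle cell control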). Particulars: 60 h, at 10 µM, hits give low values.
Test [6] can be described thus: inhibitors of the yeast RAM network, pilot screen, dse1pr::URA3 reporter, 5-FOA selection (AID 869;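 active = inhibition over a set limit, the all-compound mean plus 3 SD, in both replicate runs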;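 note: 0% = DMSO wells with no growth and 100% = 10 µM 1-NA-PP1 with full growth; RAM network block rescues cells from 5-FOA so hits raise OD615 growth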). Particulars: S. cerevisiae dse1pr::URA3 5-FOA growth, OD615, 2 d; at 10 µM; hits give high values; strain carries analog-sensitive mutant Cbk1 kinase.
Test [7] is described as follows: RAM signaling pathway blockade in yeast – S. cerevisiae, Pdr1DBD-CYC8 efflux-inhibited sensitized strain, primary screen (AID 1298).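 Note: 0% = DMSO untreated cells without growth and 100% = 10 µM 1-NA-PP1 full growth; higher means more yeast growth rescued from 5-FOA killing.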 Particulars: S. cerevisiae cbk1-as DSE1-URA3 strain, 5-FOA growth OD615, 2 d; at 50 µM; hits give high values.

Unmarked numbers belong to inactive results. Inconclusive results are not listed. Calls of active or inactive are those of the source.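 Rule for the calls, unless noted: active = RAM network inhibition above 8.4% in each of two replicates, 3 SD over the compound average; inconclusive = above 8.4% inhibition in only one replicate; inactive = 8.4% inhibition or less in each replicate.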

What is called viability is a read-out of living cells in per cent, often relative to untreated cells. By inhibition is commonly meant the drop in the measured response relative to a control, in per cent. Consider `Cc1csc2nc(CNC(=O)C3CC=CCC3C(=O)O)cn12` (stereo not drawn), for which the figures for the growth inhibition in test [1] and in test [2] were -3.37% and 16.7%, respectively. Besides, in test [3], the viability increase was -2.9%. The viability is 93.7% in test [4] and 94% in test [5]. Further, the inhibition in test [6] is 2.62%. For the same compound, the RAM network inhibition in test [7] was -0.42%.
As for `Cn1c(=O)oc2cc(S(=O)(=O)N3CCCc4ccccc43)ccc21`, the values for the growth inhibition in test [1] and in test [2] were -5.55% and -1.98%, respectively. For the same compound, the viability increase in test [3] is -5.94%. The viability is 18.1% (active) in test [4] and 23.5% (active) in test [5]. The inhibition in test [6] is 1.96%. The RAM network inhibition in test [7] was 3.9%.
In the case of `CCCC(c1c(C)n(C)n(-c2ccccc2)c1=O)c1c(C)n(C)n(-c2ccccc2)c1=O`, the growth inhibition in test [1] was -9.58%; in test [2] it was -13.4%. In addition, in test [3], the viability increase was -1.18%. The viability is 90.2% in test [4] and 103% in test [5]. In addition, the inhibition in test [6] is 1.16%. In test [7], the RAM network inhibition was 4.48%.
`CC1CC(C)CN(C(=O)C(NS(=O)(=O)c2ccc3c(c2)oc(=O)n3C)C(C)C)C1` (stereo not drawn): the figures for the growth inhibition in test [1] and in test [2] were -16% and -5.28%, respectively. The viability increase in test [3] is -2.67%. Moreover, the viability in test [4] is 103%; in test [5] it was 93.6%. The inhibition in test [6] was -0.355%. The RAM network inhibition in test [7] is 6.92%.
Turning to `O=C(NCc1ccco1)C1c2ccccc2Oc2ccccc21`, the results for the growth inhibition in test [1] and in test [2] were -6.75% and 6.04%, respectively. Further, the viability increase in test [3] was -5.24%. Further, the viability in test [4] was 83.8%; in test [5], 88.4%. Further, the inhibition in test [6] is 0.12%. The RAM network inhibition in test [7] is 3.94%.
On to `CCC(NC(=O)c1ccccc1NC(=O)c1ccco1)C(=O)NC1CCCCC1` (stereo not drawn), for which the growth inhibition in test [1] is -4.2%; in test [2], 7.98%. Moreover, in test [3], the viability increase was -2.29%. Further, the viability in test [4] was 89.1%; in test [5], 98.3%. In addition, the inhibition in test [6] is 1.35%. The RAM network inhibition in test [7] was 2.08%.
As to `CCOC(=O)N1CCC(NC(=O)CSCc2nc(-c3sccc3C)oc2C)CC1`, the growth inhibition in test [1] is -9.01%; in test [2] it was -10.5%. In test [3], the viability increase is -1.24%. Besides, the viability in test [4] was 90%; in test [5], 83.5%. For the same compound, the inhibition in test [6] is 1.34%. Moreover, the RAM network inhibition in test [7] was 6.2%.
As for `COc1cccc(-c2csc(NC(=O)C3CC3)n2)c1`, the growth inhibition is 1.37% in test [1] and 13.5% in test [2]. In addition, the viability increase in test [3] is 4.92%. The viability in test [4] was 96.6%; in test [5], 91.5%. In test [6], the inhibition is -0.98%. Besides, the RAM network inhibition in test [7] is 1.49%.
With `COc1cccc(NC(=O)c2ccncc2)c1`, the growth inhibition was -9.44% in test [1] and -11% in test [2]. For the same compound, the viability increase in test [3] was -3.81%. Also, the viability in test [4] was 94.3%; in test [5] it was 100%. Moreover, the inhibition in test [6] is 1.18%. For the same compound, in test [7], the RAM network inhibition was 4.2%.
For the compound `COc1ccc(OC)c(NC(=O)NC2(C(F)(F)F)Oc3ccccc3O2)c1`, the growth inhibition in test [1] was -4.07%; in test [2] it was 0.635%. Besides, the viability increase in test [3] was -6.83%. Further, the viability is 54.9% in test [4] and 71.5% in test [5]. Moreover, in test [6], the inhibition is 0.25%. In addition, the RAM network inhibition in test [7] is 4.64%.
As to `CCOc1ccccc1NC(=O)N1CCCC1C(=O)Nc1ccc(-n2cnnn2)c(C)c1` (stereo not drawn), the growth inhibition was -11.3% in test [1] and -16.2% in test [2]. Also, in test [3], the viability increase is 0.16%. Besides, the viability in test [4] was 102%; in test [5], 97.9%. The inhibition in test [6] was 1.86%. Moreover, the RAM network inhibition in test [7] was 2.1%.
Consider `CCCCCn1c(NC2CCCCC2)nc2c1c(=O)[nH]c(=O)n2C`, for which the growth inhibition in test [1] is -15.8%; in test [2] it was -18.2%. Moreover, in test [3], the viability increase is -3.48%. For the same compound, the viability in test [4] was 83.3%; in test [5] it was 86.1%. For the same compound, the inhibition in test [6] was 1.53%. Moreover, the RAM network inhibition in test [7] is -0.84%.
`Cc1cccc(Cn2c(N(C)Cc3ccccc3)nc3c2c(=O)[nH]c(=O)n3C)c1`: the results for the growth inhibition in test [1] and in test [2] were -0.355% and -7.32%, respectively. Also, the viability increase in test [3] was -2.61%. Besides, the viability in test [4] is 75.6%; in test [5], 64.8%. In addition, the inhibition in test [6] is 2.08%. For the same compound, the RAM network inhibition in test [7] was 2.26%.
Turning to `O=C(Nc1ccc(F)cc1F)N1CCN(c2ncccn2)CC1`, the growth inhibition is -14.8% in test [1] and -26.3% in test [2]. Besides, the viability increase in test [3] is -0.19%. Besides, the viability was 106% in test [4] and 100% in test [5]. Also, the inhibition in test [6] is 1.76%. In test [7], the RAM network inhibition is 3.24%.
In the case of `Cc1cccc(N=C2NC(=O)/C(=C3/C(=O)N(C)c4ccccc43)S2)c1C`, the growth inhibition is -18.4% in test [1] and -15.6% in test [2]. Besides, the viability increase in test [3] was -7.01%. In addition, the viability in test [4] was 95.5%; in test [5] it was 91.1%. For the same compound, the inhibition in test [6] is 2.91%. Besides, the RAM network inhibition in test [7] was 1.77%.
`COc1ccccc1NC(=O)C1C2C=CC3(CN(Cc4cccnc4)C(=O)C13)O2` (stereo not drawn): the growth inhibition in test [1] is 6%; in test [2], 4.22%. Moreover, the viability increase in test [3] is 0.16%. Besides, the viability in test [4] was 98.2%; in test [5], 103%. In test [6], the inhibition was -0.25%. In addition, the RAM network inhibition in test [7] is -0.51%.
Regarding `CCCCCSc1nnc2c(n1)OC(C)N(C(C)=O)c1ccccc1-2` (stereo not drawn), the growth inhibition in test [1] is -10.3%; in test [2], -6.29%. The viability increase in test [3] was -4.28%. In addition, the values for the viability in test [4] and in test [5] were 82.8% and 86.5%, respectively. The inhibition in test [6] is 1.47%. In test [7], the RAM network inhibition was 2.22%.
For the compound `O=C(CCc1ccccc1)N1CCN(CCO)CC1`, the growth inhibition in test [1] is -4.45%; in test [2] it was 9.8%. For the same compound, the viability increase in test [3] is 0.6%. The viability was 101% in test [4] and 110% in test [5]. In test [6], the inhibition was 0.715%. In addition, the RAM network inhibition in test [7] is 3.71%.
For `CC(=O)Nc1ccc(S(=O)(=O)NCCSCc2ccco2)cc1`, the growth inhibition was -4.83% in test [1] and 16.6% in test [2]. The viability increase in test [3] is -4.43%. Besides, the viability is 82.2% in test [4] and 86% in test [5]. In addition, the inhibition in test [6] is 2.15%. The RAM network inhibition in test [7] was 2.29%.
Consider `CN(C)c1ccc(NC(=O)Cn2c(=O)n(Cc3ccccc3)c(=O)c3ccccc32)cc1`, for which the growth inhibition in test [1] is -0.65%; in test [2], 1.48%. For the same compound, in test [3], the viability increase was 3%. Moreover, the viability in test [4] was 83.2%; in test [5] it was 88.3%. Moreover, the inhibition in test [6] is 0.52%. Moreover, the RAM network inhibition in test [7] was 8.96%.
As to `Clc1ccccc1C1CC(c2ccccc2)Nc2ncnn21` (stereo not drawn), the growth inhibition in test [1] is -10.9%; in test [2], -11.2%. Moreover, the viability increase in test [3] was -1.24%. Also, the viability is 83.9% in test [4] and 81.2% in test [5]. In addition, the inhibition in test [6] was 2.05%. For the same compound, the RAM network inhibition in test [7] is -0.69%.
For the compound `O=C(NCc1ccccc1)c1cc(S(=O)(=O)N2CCOCC2)ccc1F`, the growth inhibition was -3.95% in test [1] and -30.7% in test [2]. Also, in test [3], the viability increase is 0.27%. The viability in test [4] was 94.7%; in test [5], 93%. For the same compound, the inhibition in test [6] is 3.29%. Further, the RAM network inhibition in test [7] is 3.42%.
As to `Cn1c(CCNC(=O)C(C)(C)C)nc2ccccc21`, the growth inhibition was -4.42% in test [1] and -7.26% in test [2]. The viability increase in test [3] is 0.98%. For the same compound, the viability in test [4] is 95.3%; in test [5], 98.5%. Besides, in test [6], the inhibition is 2.58%. In addition, the RAM network inhibition in test [7] is 4.43%.
`CC(C)(C)c1ccc(OCC(=O)N2CCN(C=O)CC2)cc1`: the growth inhibition in test [1] was -6.68%; in test [2], -10.2%. Moreover, the viability increase in test [3] was -2.64%. The viability in test [4] was 98.1%; in test [5] it was 100%. The inhibition in test [6] was 1.25%. For the same compound, in test [7], the RAM network inhibition was 0.67%.
